Assay outcomes: PubChem BioAssay, The Scripps Research Institute Molecular Screening Center
In the library only some 4.5% were active in any assay of this set; here they are far more common.
CHO parental Ca: counter-screen for OX1R antagonists: effect in parental CHO cells. 330,000 tested, 0.63% active. parental CHO-K1, ATP-induced calcium, Fluo-8 fluorescence. AID 463079. inhibition, % at 5.6 µM;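 active = inhibition above that plate's mean sample inhibition plus 3 SD, cut at about 26% in these data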;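 also: 0% = ATP-challenged DMSO wells and 100% = DMSO wells without ATP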
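Measured by: calcium-sensitive Fluo-8 fluorescence / Test system: CHO parental line / Controls: ATP-challenged DMSO wells low, unchallenged DMSO wells high / Measure: % inhibition / Compound: single nominal dose of 5.6 µM per compound / Replicates: single well per compound, no replicates / Reagent: ATP as calcium-mobilizing challenge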
OX1R antag-1: blocks the human orexin 1 receptor. O43613. OX1R-expressing cells, FRET antagonist read-out. AID 485270. inhibition, % at 6.6 µM. 330,000 tested, 1.8% active; in the data active = inhibition mostly above about 38%, no sharp cut-off; inactive = mostly below about 40%;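 also: 0% = agonist challenge alone and 100% = reference antagonist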
Target sequence (O43613 whole entry, looked up): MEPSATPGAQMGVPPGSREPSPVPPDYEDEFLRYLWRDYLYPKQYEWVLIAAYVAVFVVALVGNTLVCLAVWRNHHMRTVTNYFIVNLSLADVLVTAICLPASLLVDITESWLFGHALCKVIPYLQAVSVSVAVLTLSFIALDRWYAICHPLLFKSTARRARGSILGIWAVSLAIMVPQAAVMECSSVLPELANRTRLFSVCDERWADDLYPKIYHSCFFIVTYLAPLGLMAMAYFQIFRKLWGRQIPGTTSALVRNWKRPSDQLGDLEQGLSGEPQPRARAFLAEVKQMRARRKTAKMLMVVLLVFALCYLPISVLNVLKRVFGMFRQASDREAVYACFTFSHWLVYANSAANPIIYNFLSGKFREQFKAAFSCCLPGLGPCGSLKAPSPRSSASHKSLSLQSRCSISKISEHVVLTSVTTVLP
OX1R antag-2: human HCRTR1 antagonism; 330,000 tested, 0.43% active; CHO/OX1R cells, Fluo-8 calcium fluorescence, orexin A; inhibition, % at 5 µM; AID 434989; O43613;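 active = inhibition above its plate's threshold, mean inhibition of all tested compounds on the plate plus 3 SD, cut at about 37% in these data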;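 also: 0% = orexin A challenge wells and 100% = SB-334867-A antagonist wells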
TAAR1 antag: antagonists of human TAAR1; AID 624466; 360,000 tested, 1.5% active; Q96RJ0; CHO RD-HGA16 TAAR1, Fluo-8 calcium fluorescence, antagonist; inhibition, % at 3 µM;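 active = inhibition above a per-plate cutoff, the mean inhibition of test compounds on that plate plus 3 SD, cut at about 49% in these data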;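 also: 0% = DMSO plus EC80 beta-PEA response and 100% = DMSO alone without agonist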
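System: CHO RD-HGA16 cells bearing hTAAR1. Reagent: EC80 β-phenethylamine stimulus. Schedule: seeding 17-24 h prior, 75-min 37 °C, 30-min RT dye loading. Signal: Fluo-8 intracellular calcium dye fluorescence, real-time kinetic reads. Read-out: % inhibition from peak post-agonist over basal fluorescence ratio. Benchmarks: vehicle wells and EC80 agonist wells. Replicates: n of 1.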
GPR7 antagonist: blocks human GPR7 receptor signaling; GPR7-expressing cells, fluorescence antagonist assay; inhibition, % at 4.4 µM; 290,000 tested, 1.1% active; P48145; in the data active = inhibition above about 16%, passing the limit was not always enough;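 also: cells stimulated with the agonist NPW; 0% = agonist with vehicle and 100% = vehicle without agonist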
Target sequence (P48145 whole entry, looked up): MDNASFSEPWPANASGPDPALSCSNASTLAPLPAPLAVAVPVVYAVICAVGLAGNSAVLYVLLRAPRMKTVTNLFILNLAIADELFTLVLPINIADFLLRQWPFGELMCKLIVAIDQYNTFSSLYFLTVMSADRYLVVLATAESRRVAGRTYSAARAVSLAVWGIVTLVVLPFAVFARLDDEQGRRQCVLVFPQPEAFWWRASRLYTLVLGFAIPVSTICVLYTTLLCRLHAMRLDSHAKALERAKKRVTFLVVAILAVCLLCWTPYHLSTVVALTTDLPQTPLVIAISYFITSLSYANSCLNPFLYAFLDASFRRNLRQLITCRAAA
TAAR1 ag: agonists of human TAAR1; 360,000 tested, 0.99% active; CHO RD-HGA16 TAAR1, Fluo-8 calcium fluorescence; vehicle wells 0%, saturating PEA agonist 100%; AID 624467; Q96RJ0; activation, % at 3 µM;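 active = activation above the mean activation of all test compounds in the run plus 3 SD, cut at about 38% in these data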
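Test system: RD-HGA16 (CHO) cells co-expressing Gα16 and hTAAR1 | Doses: Single dose, 3 µM | Schedule: 17-24 h seeding, 75 min 37 °C dye, 30 min RT | Evaluation: % activation from peak over basal fluorescence ratio, DMSO-to-PEA scaled | Technique: Kinetic Fluo-8 calcium fluorescence | Benchmarks: Low control DMSO, high control PEA (EC100)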
TAAR1 ag confirm: confirmation of human TAAR1 agonists. shares compounds with TAAR1 ag. activation, % at 3 µM. AID 651783. CHO RD-HGA16 TAAR1, Fluo-8 calcium fluorescence; scaled: DMSO 0%, maximal phenethylamine 100%. 2,400 tested, 82% active;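 active = activation above a cutoff set at the run's mean compound activation plus 3 SD, cut at about 39% in these data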
Ga16 ag counter: nonselective agonism, TAAR1 counter-screen; shares compounds with TAAR1 ag; CHO-Ga16 parental, Fluo-8 calcium fluorescence; normalized to maximal ATP response, DMSO zero; activation, % at 3 µM; 2,400 tested, 50% active;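 active = activation above the run cutoff, the mean activation over all tested wells plus 3 SD, cut at about 12% in these data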;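 also: 0% = DMSO wells and 100% = maximal ATP response on the peak over basal ratio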
TAAR1 desens: counter-screen for human TAAR1 agonists: agonists that desensitize TAAR1; shares compounds with TAAR1 ag; CHO RD-HGA16 hTAAR1, Fluo-8 calcium, beta-PEA response inhibition; inhibition, % at 3 µM; 2,400 tested, 46% active; AID 651951;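 active = inhibition above the run cutoff, the mean inhibition of all test compounds plus 3 SD, cut at about 49% in these data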;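 also: beta-PEA stimulus applied at its EC80; loss of beta-PEA calcium signal after compound pretreatment read as receptor desensitization; 0% = DMSO with beta-PEA at EC80 and 100% = DMSO alone without agonist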
Ga16 nonsel ant: nonselective Ga16 antagonist in TAAR1 agonist counter-screen | shares compounds with TAAR1 ag | CHO-Ga16 ATP-induced calcium, Fluo-8 fluorescence | inhibition, % at 3 µM | 2,400 tested, 39% active;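 active = inhibition above the plate's mean compound inhibition plus 3 SD, computed per plate, cut at about 22% in these data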;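 also: 0% = EC80 ATP with DMSO and 100% = DMSO wells without ATP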
Numbers without * were called inactive; . = no result given.

SMILES	CHO parental Ca	OX1R antag-1	OX1R antag-2	TAAR1 antag	GPR7 antagonist	TAAR1 ag	TAAR1 ag confirm	Ga16 ag counter	TAAR1 desens	Ga16 nonsel ant
CC(=O)Nc1ccc(NC(=O)c2csc([C@@H]3C[C@H](O)[C@@H](CO)O3)n2)cc1	.	.	.	7	.	1	.	.	.	.
O=C(CN(c1ccc(Cl)c(Cl)c1)S(=O)(=O)c1ccccc1)N1CCc2ccccc2C1	-14	74*	40	10	-9	58*	76*	5	32	12
Cc1ccccc1NC(=O)N1CCc2ccccc2C1	-4	8	-5	0	-9	84*	63*	0	17	5
Cc1ccc(N2CN(CCc3ccccc3)CNC2=S)cc1	-21	1	-15	60*	-12	73*	90*	0	81*	8
N#Cc1cc(F)cc(OCCCN2CCC(C(O)(c3ccccc3)c3ccccc3)CC2)c1	.	.	.	33	.	24	.	.	.	.
CC1Oc2ccccc2N(CC(=O)NCC2CCCO2)C1=O (stereo not drawn)	-5	2	-14	9	-9	2	.	.	.	.
Oc1ccc(Br)cc1CNc1cccc2cccnc12	-1	16	-8	-2	3	4	.	.	.	.
Cc1cccc(C)c1-n1c(SCC(=O)N2CC(=O)Nc3ccccc32)nc2ccccc2c1=O	-26	4	-19	24	16	12	.	.	.	.
COc1ccc(CC(=O)Nc2ccc(NC(=O)c3ccccc3F)cc2)cc1	58*	2	22	99*	-1	109*	60*	35*	42	16
Cc1ccc2[nH]c(O)c(N=NC(=O)c3ccc(NS(=O)(=O)c4cccs4)cc3)c2c1	-4	19	-7	10	-6	0	.	.	.	.
O=C(O)c1ccc2c(c1)S(=O)(=O)c1ccccc1C2=O	.	.	.	.	1	.	.	.	.	.
COCCNC(=O)C1(C)CCCN(C(=O)c2ccccc2OC(F)(F)F)C1 (stereo not drawn)	.	.	.	-9	.	2	.	.	.	.
CC(C)(C)c1ccc(CC(=O)N2CCC2(C)C(=O)NS(=O)(=O)c2ccccc2Cl)cc1 (stereo not drawn)	.	.	.	6	.	0	.	.	.	.
COc1ccc(NC(=O)CSc2nnc(-c3ccccn3)n2N)cc1Cl	-12	15	-25	22	-9	44*	61*	2	24	4
O=C(O)Cc1c(O)ccc2ccccc12	-2	21	-3	15	-2	8	.	.	.	.
OC(CNCCc1ccc(Cl)cc1)COCc1ccco1 (stereo not drawn)	-21	14	-17	2	-2	56*	67*	1	26	6
Cc1nn(CCCC(=O)NCCc2ccccc2)c(=O)c2nccn12	-11	6	-19	-34	4	44*	66*	3	6	7
Cn1cccc([N+](=O)[O-])c1=O	.	.	.	-25	.	2	.	.	.	.
S=C(NCCc1ccccc1)N1CCn2cccc2C1c1cccnc1 (stereo not drawn)	-9	20	-6	13	-8	57*	62*	4	37	27*
CCOc1ncccc1C(=O)Nc1ccc(OC)c(S(=O)(=O)N2CCCCC2)c1	-1	13	-32	-19	-2	3	.	.	.	.
CNC(=O)C[C@H]1C(=O)N(CCc2ccccc2)C[C@@H]1c1ccc(OC)cc1	.	.	.	5	.	42*	76*	-1	16	4
Oc1ccc2ccccc2c1-c1sc(Nc2ccccc2)n[n+]1-c1ccc(F)cc1	-17	5	-21	6	-10	14	.	.	.	.
CCCC(O)(CCC)C(=O)NN(C(=O)OC)c1ccccc1	-10	15	-25	-19	5	0	.	.	.	.
Cc1cccc(C(=O)NNC(=S)NC(=O)c2ccccc2)c1	37*	8	62*	107*	.	169*	133*	105*	92*	75*
CCCCNC(=O)c1ccc2c(c1)S(=O)(=O)c1ccccc1C2=O	.	.	.	-12	-8	12	.	.	.	.
SMILES	CHO parental Ca	OX1R antag-1	OX1R antag-2	TAAR1 antag	GPR7 antagonist	TAAR1 ag	TAAR1 ag confirm	Ga16 ag counter	TAAR1 desens	Ga16 nonsel ant
CCCOc1ccc(-c2c(C(=O)N/N=C(\C)c3cccs3)nnn2-c2nonc2N)cc1	-13	7	-22	-20	-12	53*	56*	22*	2	4
O=C(N[C@H](C(=O)N1CCC[C@H]1C(=O)NCCc1ccccc1Cl)C1CCCCC1)c1ccc(Cl)c(Cl)c1	.	.	.	-1	.	4	.	.	.	.
CCN(CC)c1ccc(/C=C2\C(=O)c3ccc(C(=O)O)cc3C2=O)cc1	51*	27	87*	86*	7	125*	144*	163*	89*	92*
COc1ccc(-c2noc(CN(C)C(=O)c3ccoc3C)n2)cc1	-2	28	-24	-8	1	8	.	.	.	.
C=CCNCCCOc1ccc(C(C)(C)c2ccccc2)cc1	-5	1	-17	-6	-4	61*	90*	25*	64*	17
Cc1cc(NC(=O)C2CCCC2)n(-c2nc3ccccc3[nH]2)n1	-26	17	-38	5	-5	56*	-1	-1	7	17
COc1ccc(NC(=O)Nc2nnc(CC(=O)NCc3ccccc3)s2)cc1	2	16	-12	22	0	44*	54*	5	32	14
CSc1sccc1/C=N/O	3	9	1	-1	6	2	.	.	.	.
OCCNc1nc(Nc2ccc(O)cc2)nc2ccccc12	7	6	-8	59*	-14	88*	97*	0	95*	-6
N/C(=N\N=C/c1ccc(F)cc1)N/N=C\c1ccc(F)cc1	27	10	-8	63*	20	70*	81*	4	77*	2
COc1ccc([C@H]2CN(CCc3ccccc3)C(=O)[C@@H]2CC(=O)Nc2ccccc2)cc1	.	.	.	21	.	50*	35	6	10	13
O=C(CNC(=O)CNC(=O)c1ccc(Cl)cc1Cl)NCc1cccc(Cl)c1	-19	18	-11	-11	14	3	.	.	.	.
